Substrate in this series: O=c1[nH]c(=O)n([C@H]2C[C@H](O)[C@@H](CO)O2)cc1[N+](=O)[O-]
The series is described as follows: Activity of Escherichia coli thymidine phosphorylase. In outline: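 Recombinant E. coli TP (0.00883 U per 0.2 ml) added to start a continuous spectrophotometric assay. Mix: 0.13 mM 5-nitro-2'-deoxyuridine substrate in 0.1 M potassium phosphate, pH 7.4, 25 °C, read at 355 nm in a microplate. Initial velocity compared with the mean of at least two no-inhibitor controls. Where derived, IC50 used at least five concentrations spanning the value.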

B1: Thymidine phosphorylase (Escherichia coli K-12), P07650 (protein)
chain: MFLAQEIIRKKRDGHALSDEEIRFFINGIRDNTISEGQIAALAMTIFFHDMTMPERVSLTMAMRDSGTVLDWKSLHLNGPIVDKHSTGGVGDVTSLMLGPMVAACGGYIPMISGRGLGHTGGTLDKLESIPGFDIFPDDNRFREIIKDVGVAIIGQTSSLAPADKRFYATRDITATVDSIPLITASILAKKLAEGLDALVMDVKVGSGAFMPTYELSEALAEAIVGVANGAGVRTTALLTDMNQVLASSAGNAVEVREAVQFLTGEYRNPRLFDVTMALCVEMLISGKLAKDDAEARAKLQAVLDNGKAAEVFGRMVAAQKGPTDFVENYAKYLPTAMLTKAVYADTEGFVSEMDTRALGMAVVAMGGGRRQASDTIDYSVGFTDMARLGDQVDGQRPLAVIHAKDENNWQEAAKAVKAAIKLADKAPESTPTVYRRISE
On to B1, for which the kcat was determined as 20 s⁻¹.

Usually kcat stands for the number of substrate molecules converted per active site and unit of time at saturation.

The values are drawn from ChEMBL document CHEMBL1156686, “Xanthine oxidase-activated prodrugs of thymidine phosphorylase inhibitors” (Eur J Med Chem, 2008).
